Assay [1] can be described thus: hit retest on RPL19A-GFP reporter strain – cell-based, S. cerevisiae, flow cytometry, cherry picks, mother/daughter gates, confirmation (AID 2270;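 active means GFP response below 50% of the DMSO control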). The conditions noted are these: 3 h, at 10 µM, stronger effect = lower value, 100 = same GFP as DMSO wells.
Assay [2] is described as follows: yeast TOR pathway reporter LAP4-GFP change – cell-based, cherry picks, flow cytometry, mother/daughter gates, confirmation (AID 2271;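 active means GFP response above 150% of the DMSO control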;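 further: ratio of sample to DMSO plate mean so 100% equals DMSO level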). The conditions noted are these: S. cerevisiae LAP4-GFP strain, 3 h, at 10 µM, stronger effect = higher value, 100 means same as DMSO control. Put shortly: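 Material: Alexa Fluor 633-labelled Saccharomyces cerevisiae GFP-fusion strain, single-plex | Amount: Yeast cells seeded at OD600 of 0.2 | Buffer or medium: SC growth medium | Schedule: 3 h exposure, 30 °C | Measured by: HT flow cytometry, GFP fluorescence channel | Evaluation: % GFP response vs DMSO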

The nature of assay [3]: TOR pathway reporter MEP2-GFP, retest of hits – S. cerevisiae, flow cytometry GFP, cherry picks, confirmation (AID 2272;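 active means GFP response above 150% of the DMSO control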;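 further: ratio of well signal to plate DMSO mean so 100% equals DMSO level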). The conditions noted are these: S. cerevisiae MEP2-GFP strain, 3 h, at 10 µM, stronger effect = higher value. (Flow cytometry measures light scatter and fluorescence of single cells or particles in a stream.)
The nature of assay [4]: yeast AGP1-GFP fluorescence change, single-dose – cell-based, flow cytometry, S. cerevisiae, cherry picks, confirmation (AID 2273).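 Further: median GFP channel fluorescence over the whole cell population gate.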 The conditions noted are these: S. cerevisiae AGP1-GFP strain, 3 h, at 10 µM.
Assay [5] in a line: TOR pathway CIT2 reporter hit retest – S. cerevisiae, GFP fusion, cherry picks, mother/daughter gates, confirmation (AID 2274). The conditions noted are these: S. cerevisiae CIT2-GFP strain, flow cytometry, 3 h, at 10 µM, stronger effect = higher value.
Where [6] appears, read: measured here: daughter cell gate.
[7] abbreviates: measured here: mother cell gate.
Where [8] appears, read: measured here: daughter cell gate response.
Where [9] appears, read: measured here: mother cell gate response.

The source made the active and inactive calls.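 How the source made its calls, unless noted: active means GFP response above 150% of the DMSO level; inconclusive means fewer than 70 events counted for a yeast strain; inactive means the rest.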

For `O=C(NNC1=NCCC1)c1cccc(Br)c1`, the GFP response vs DMSO is 98% (inactive) in assay [1], 98.5% in assay [1] (setting [6]), 97.9% in assay [1] (setting [7]) and 99.5% (inactive) in assay [3]. Moreover, the GFP response relative to DMSO in assay [2] is 100% (inactive); in assay [2] (setting [8]) it was 97.9%; in assay [2] (setting [9]) it was 99.5%. Besides, the GFP response, % of DMSO in assay [4] was 97.5% (inactive); in assay [5], 96.4% (inactive); in assay [5] (setting [6]), 96.4%; in assay [5] (setting [7]), 94.5%.

`COc1ccccc1N1CCN(C2CCCN(Cc3cc(F)cc(F)c3)C2)CC1` (stereo not drawn): the GFP response vs DMSO in assay [1] was 96% (inactive); in assay [1] (setting [6]), 97.3%; in assay [1] (setting [7]), 95.9%; in assay [3], 99.3% (inactive). Moreover, the GFP response relative to DMSO in assay [2] is 98.9% (inactive); in assay [2] (setting [8]) it was 97.5%; in assay [2] (setting [9]), 98.4%. The GFP response, % of DMSO was 102% (inactive) in assay [4], 103% (inactive) in assay [5], 99.3% in assay [5] (setting [6]) and 104% in assay [5] (setting [7]).

As to `CC1CCc2c(C(=O)NCc3cccnc3)csc2C1` (stereo not drawn), the GFP response vs DMSO was 94.2% (inactive) in assay [1], 94.2% in assay [1] (setting [6]), 92.7% in assay [1] (setting [7]) and 94.7% (inactive) in assay [3]. The GFP response relative to DMSO is 111% (inactive) in assay [2], 109% in assay [2] (setting [8]) and 113% in assay [2] (setting [9]). The GFP response, % of DMSO in assay [4] was 95.9% (inactive); in assay [5] it was 87.2% (inactive); in assay [5] (setting [6]) it was 84.8%; in assay [5] (setting [7]), 88.2%.

Take `c1ccc(Cn2ncc3ccccc32)cc1`: the GFP response vs DMSO is 100% (inactive) in assay [1], 101% in assay [1] (setting [6]), 101% in assay [1] (setting [7]) and 99.5% (inactive) in assay [3]. Further, the GFP response relative to DMSO in assay [2] is 94.2% (inactive); in assay [2] (setting [8]), 92.2%; in assay [2] (setting [9]) it was 93.6%. Besides, the GFP response, % of DMSO was 96.2% (inactive) in assay [4], 97.8% (inactive) in assay [5], 98.3% in assay [5] (setting [6]) and 96.8% in assay [5] (setting [7]).

Regarding `Cc1ccc(/C=c2\sc3nc(-c4cccs4)nn3c2=O)o1`, the GFP response vs DMSO was 98.6% (inactive) in assay [1], 95.9% in assay [1] (setting [6]), 95.4% in assay [1] (setting [7]) and 163% (inactive) in assay [3]. Moreover, the results for the GFP response relative to DMSO in assay [2], in assay [2] (setting [8]) and in assay [2] (setting [9]) were 128% (inactive), 117% and 131%, respectively. The GFP response, % of DMSO in assay [4] was 95.4% (inactive); in assay [5], 104% (inactive); in assay [5] (setting [6]), 101%; in assay [5] (setting [7]) it was 104%.

On to `Cc1cc(NCCCN2CCOCC2)n2ncc(-c3ccccc3)c2n1`, for which the GFP response vs DMSO in assay [1] is 99.3% (inactive); in assay [1] (setting [6]), 98.1%; in assay [1] (setting [7]), 99.6%; in assay [3], 102% (inactive). In addition, the figures for the GFP response relative to DMSO in assay [2], in assay [2] (setting [8]) and in assay [2] (setting [9]) were 96.2% (inactive), 95.6% and 98.3%, respectively. Also, the GFP response, % of DMSO in assay [4] is 102% (inactive); in assay [5], 95.2% (inactive); in assay [5] (setting [6]), 98.1%; in assay [5] (setting [7]), 93.4%.

`O=C1C2C3C=CC(CNS(=O)(=O)c4ccccc4)(O3)C2C(=O)N1c1ccc(Cl)cc1` (stereo not drawn): the GFP response vs DMSO is 102% (inactive) in assay [1], 103% in assay [1] (setting [6]), 102% in assay [1] (setting [7]) and 114% (inactive) in assay [3]. The GFP response relative to DMSO in assay [2] was 110% (inactive); in assay [2] (setting [8]), 109%; in assay [2] (setting [9]) it was 109%. Also, the GFP response, % of DMSO was 99.7% (inactive) in assay [4], 111% (inactive) in assay [5], 113% in assay [5] (setting [6]) and 108% in assay [5] (setting [7]).

Consider `CCOc1ccccc1-c1noc(CCC(=O)Nc2cccnc2)n1`, for which the GFP response vs DMSO in assay [1] was 98.4% (inactive); in assay [1] (setting [6]), 99%; in assay [1] (setting [7]), 99.2%; in assay [3], 111% (inactive). For the same compound, the GFP response relative to DMSO in assay [2] is 107% (inactive); in assay [2] (setting [8]), 105%; in assay [2] (setting [9]), 110%. Moreover, the GFP response, % of DMSO is 106% (inactive) in assay [4], 110% (inactive) in assay [5], 108% in assay [5] (setting [6]) and 112% in assay [5] (setting [7]).

Source of the values: PubChem BioAssay.
